Values after ≈ are worked out from the molar mass of the structure shown.
Key:
Assay type in all cases: functional
Escherichia coli [1] = test: Antibacterial activity against Escherichia coli ATCC 25922 assessed as bacterial growth inhibition by broth microdilution assay
Method in brief: (§1)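 Broth microdilution. Bacteria from glycerol stocks were grown overnight on blood agar at 37 °C, then colonies were suspended in TSB and grown to OD600 0.5. Compounds were dissolved in DMSO at 6.4 mg mL−1 (stock) and serially diluted in CAMHB (Mg2+ 12.5, Ca2+ 20 μg mL−1) in polypropylene plates. Inoculum was 10^6 CFU mL−1 final, incubated at 37 °C. MIC = lowest concentration without visible growth; values consistent across at least triplicate experiments.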

Escherichia coli [2] = test: Antibacterial activity against Escherichia coli 1313 assessed as bacterial growth inhibition by broth microdilution assay; method in brief: as §1
Escherichia coli [3] = test: Antibacterial activity against multidrug-resistant Escherichia coli NCTC 13846 assessed as bacterial growth inhibition by broth microdilution assay
Method in brief: (§2)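 Broth microdilution MIC. Strains grown overnight on blood agar at 37 °C, colonies suspended in TSB and grown to OD600 0.5. Compounds dissolved in DMSO (6.4 mg mL−1 stock), diluted serially in CAMHB (12.5 μg mL−1 Mg2+, 20 μg mL−1 Ca2+) on polypropylene plates. Final inoculum 10^6 CFU mL−1, 37 °C under gas-permeable membrane. MIC is the lowest concentration with no visible growth, consistent across at least triplicate experiments.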

Klebsiella pneumoniae [4] = test: Antibacterial activity against Klebsiella pneumoniae ATCC 13883 assessed as bacterial growth inhibition by broth microdilution assay; method in brief: as §1
Klebsiella pneumoniae [5] = test: Antibacterial activity against Klebsiella pneumoniae JS-123 assessed as bacterial growth inhibition by broth microdilution assay; method in brief: as §1
Klebsiella pneumoniae [6] = test: Antibacterial activity against Klebsiella pneumoniae NCTC 13443 assessed as bacterial growth inhibition by broth microdilution assay; method in brief: as §1
Acinetobacter baumannii [7] = test: Antibacterial activity against Acinetobacter baumannii ATCC 19606 assessed as bacterial growth inhibition by broth microdilution assay; method in brief: as §2
Acinetobacter baumannii [8] = test: Antibacterial activity against Acinetobacter baumannii ATCC 17978 assessed as bacterial growth inhibition by broth microdilution assay; method in brief: as §2
Acinetobacter baumannii [9] = test: Antibacterial activity against multidrug-resistant Acinetobacter baumannii assessed as bacterial growth inhibition by broth microdilution assay; method in brief: as §2
Acinetobacter baumannii [10] = test: Antibacterial activity against Acinetobacter baumannii 2018-006 assessed as bacterial growth inhibition by broth microdilution assay; method in brief: as §2
Pseudomonas aeruginosa [11] = test: Antibacterial activity against Pseudomonas aeruginosa ATCC 27853 assessed as bacterial growth inhibition by broth microdilution assay; method in brief: as §1
Pseudomonas aeruginosa [12] = test: Antibacterial activity against Pseudomonas aeruginosa NRZ 08418 assessed as bacterial growth inhibition by broth microdilution assay; method in brief: as §1
Pseudomonas aeruginosa [13] = test: Antibacterial activity against Pseudomonas aeruginosa NRZ 03961 assessed as bacterial growth inhibition by broth microdilution assay; method in brief: as §1

Row | SMILES | MIC (Escherichia coli [1]) [µg/mL] | MIC (Escherichia coli [2]) [µg/mL] | MIC (Escherichia coli [3]) [µg/mL] | MIC (Klebsiella pneumoniae [4]) [µg/mL] | MIC (Klebsiella pneumoniae [5]) [µg/mL] | MIC (Klebsiella pneumoniae [6]) [µg/mL] | MIC (Acinetobacter baumannii [7]) [µg/mL] | MIC (Acinetobacter baumannii [8]) [µg/mL] | MIC (Acinetobacter baumannii [9]) [µg/mL] | MIC (Acinetobacter baumannii [10]) [µg/mL] | MIC (Pseudomonas aeruginosa [11]) [µg/mL] | MIC (Pseudomonas aeruginosa [12]) [µg/mL] | MIC (Pseudomonas aeruginosa [13]) [µg/mL]
1 | CC(C)C[C@@H]1NC(=O)[C@@H](Cc2ccccc2)NC(=O)[C@H](CCN)NC(=O)[C@@H](NC(=O)[C@@H](CN)NC(=O)[C@@H](NC(=O)[C@H](N)CSSCc2cccc(Cl)c2)[C@@H](C)O)CCNC(=O)[C@H]([C@@H](C)O)NC(=O)[C@H](CCN)NC(=O)[C@H](CCN)NC1=O | 2 (≈ 1.65 µM) | 0.5 (≈ 0.414 µM) | 16 (≈ 13.2 µM) | 0.5 (≈ 0.414 µM) | 2 (≈ 1.65 µM) | 8 (≈ 6.62 µM) | 0.5 (≈ 0.414 µM) | 0.5 (≈ 0.414 µM) | 0.5 (≈ 0.414 µM) | 0.5 (≈ 0.414 µM) | 1 (≈ 0.827 µM) | 0.5 (≈ 0.414 µM) | 2 (≈ 1.65 µM)
2 | CC(C)CCSSC[C@@H](N)C(=O)N[C@H](C(=O)N[C@H](CO)C(=O)N[C@H]1CCNC(=O)[C@H]([C@@H](C)O)NC(=O)[C@H](CCN)NC(=O)[C@H](CCN)NC(=O)[C@H](CC(C)C)NC(=O)[C@@H](Cc2ccccc2)NC(=O)[C@H](CCN)NC1=O)[C@@H](C)O | 2 (≈ 1.73 µM) | 0.5 (≈ 0.433 µM) | 16 (≈ 13.8 µM) | 0.5 (≈ 0.433 µM) | 0.5 (≈ 0.433 µM) | 1 (≈ 0.865 µM) | 0.25 (≈ 0.216 µM) | 0.25 (≈ 0.216 µM) | 0.5 (≈ 0.433 µM) | 0.5 (≈ 0.433 µM) | 4 (≈ 3.46 µM) | 8 (≈ 6.92 µM) | 8 (≈ 6.92 µM)
3 | CC(C)CCSSC[C@@H](N)C(=O)N[C@H](C(=O)NCC(=O)N[C@H]1CCNC(=O)[C@H]([C@@H](C)O)NC(=O)[C@H](CCN)NC(=O)[C@H](CCN)NC(=O)[C@H](CC(C)C)NC(=O)[C@@H](Cc2ccccc2)NC(=O)[C@H](CCN)NC1=O)[C@@H](C)O | 2 (≈ 1.78 µM) | 0.25 (≈ 0.222 µM) | 16 (≈ 14.2 µM) | 0.5 (≈ 0.444 µM) | 0.5 (≈ 0.444 µM) | 0.5 (≈ 0.444 µM) | 0.5 (≈ 0.444 µM) | 0.5 (≈ 0.444 µM) | 0.5 (≈ 0.444 µM) | 0.5 (≈ 0.444 µM) | 4 (≈ 3.55 µM) | 4 (≈ 3.55 µM) | 4 (≈ 3.55 µM)
4 | CC(C)C[C@@H]1NC(=O)[C@@H](Cc2ccccc2)NC(=O)[C@H](CCN)NC(=O)[C@@H](NC(=O)[C@@H](CN)NC(=O)[C@@H](NC(=O)[C@H](N)CSSCCC2CCCCC2)[C@@H](C)O)CCNC(=O)[C@H]([C@@H](C)O)NC(=O)[C@H](CCN)NC(=O)[C@H](CCN)NC1=O | 2 (≈ 1.67 µM) | 0.5 (≈ 0.419 µM) | 4 (≈ 3.35 µM) | 1 (≈ 0.837 µM) | 1 (≈ 0.837 µM) | 1 (≈ 0.837 µM) | 0.5 (≈ 0.419 µM) | 1 (≈ 0.837 µM) | 1 (≈ 0.837 µM) | 0.5 (≈ 0.419 µM) | 2 (≈ 1.67 µM) | 2 (≈ 1.67 µM) | 2 (≈ 1.67 µM)
5 | CC(C)C[C@@H]1NC(=O)[C@@H](Cc2ccccc2)NC(=O)[C@H](CCN)NC(=O)[C@@H](NC(=O)[C@H](CN)NC(=O)[C@@H](NC(=O)[C@H](N)CSSCc2cccc(Cl)c2)[C@@H](C)O)CCNC(=O)[C@H]([C@@H](C)O)NC(=O)[C@H](CCN)NC(=O)[C@H](CCN)NC1=O | 2 (≈ 1.65 µM) | ≤ 0.125 | 2 (≈ 1.65 µM) | 0.5 (≈ 0.414 µM) | 0.5 (≈ 0.414 µM) | 2 (≈ 1.65 µM) | 0.5 (≈ 0.414 µM) | ≤ 0.25 | 8 (≈ 6.62 µM) | 2 (≈ 1.65 µM) | 4 (≈ 3.31 µM) | 2 (≈ 1.65 µM) | 2 (≈ 1.65 µM)
6 | CC(C)C[C@@H]1NC(=O)[C@@H](Cc2ccccc2)NC(=O)[C@H](CCN)NC(=O)[C@@H](NC(=O)[C@@H](CO)NC(=O)[C@@H](NC(=O)[C@H](N)CSSCCC2CCCCC2)[C@@H](C)O)CCNC(=O)[C@H]([C@@H](C)O)NC(=O)[C@H](CCN)NC(=O)[C@H](CCN)NC1=O | 2 (≈ 1.67 µM) | 1 (≈ 0.836 µM) | 8 (≈ 6.69 µM) | 1 (≈ 0.836 µM) | 1 (≈ 0.836 µM) | 1 (≈ 0.836 µM) | 0.25 (≈ 0.209 µM) | 1 (≈ 0.836 µM) | 1 (≈ 0.836 µM) | 0.5 (≈ 0.418 µM) | 4 (≈ 3.35 µM) | 4 (≈ 3.35 µM) | 4 (≈ 3.35 µM)
7 | CC(C)CCSSC[C@@H](N)C(=O)N[C@H](C(=O)N[C@H](CN)C(=O)N[C@H]1CCNC(=O)[C@H]([C@@H](C)O)NC(=O)[C@H](CCN)NC(=O)[C@H](CCN)NC(=O)[C@H](CC(C)C)NC(=O)[C@@H](Cc2ccccc2)NC(=O)[C@H](CCN)NC1=O)[C@@H](C)O | 2 (≈ 1.73 µM) | 0.5 (≈ 0.433 µM) | 8 (≈ 6.93 µM) | 0.5 (≈ 0.433 µM) | 0.5 (≈ 0.433 µM) | 0.5 (≈ 0.433 µM) | 0.25 (≈ 0.217 µM) | 0.25 (≈ 0.217 µM) | 0.25 (≈ 0.217 µM) | 0.25 (≈ 0.217 µM) | 1 (≈ 0.866 µM) | 4 (≈ 3.46 µM) | 2 (≈ 1.73 µM)

From ChEMBL document CHEMBL5356951, “Semisynthetic polymyxins with potent antibacterial activity and reduced kidney cell toxicity” (RSC Med Chem, 2023)
